Data on six compounds can be found in ChEMBL document CHEMBL1124824, “Synthesis and biological activity of atrial natriuretic factor analogues: effect of modifications to the disulfide bridge” (J Med Chem, 1990).

Starred links: 1 amine or outer side, 2 acyl side, 3 side chain; linkers in the order of their positions; H or OH if unused. Positions of bridges follow the written chain, without caps; N, C: chain ends. Non-standard residues stand in square brackets, D forms with d. Residues, ends and D or L forms follow the SMILES beside them. Pen = CC(C)(S)[C@H](N)C(=O)O; hCys = N[C@@H](CCS)C(=O)O; X2 = O=C(CCC[*:2])[*:1]; X1 = O=C(CC[*:2])[*:1]

The species entered for assay [1] is Rattus norvegicus. Description: Compound was tested for the Cl- excretion for treated over control animals. The class given is functional. Put shortly: (§1)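 Male Sprague-Dawley rats (300-325 g) under halothane/lidocaine had femoral artery, femoral vein and bladder cannulated. After at least 1 h of recovery in restraint, they received Ringer's (1.2 mL/h), with 10-min urine collections over a 30-min control period. Infusion of 0.5 μg/kg per min for 30 min and a 30-min Ringer's recovery followed. Na+, K+ and Cl- were measured with an electrolyte analyzer, reported as treated minus control μmol/sample. Volume ratio is treated/control over three consecutive 10-min samples, six animals.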

The species entered for assay [2] is Rattus norvegicus. The experiment in a line: Compound was tested for the K+ excretion for treated over control animals. The format is functional. Put shortly:
as §1

The species entered for assay [3] is Rattus norvegicus. The experiment in a line: Compound was tested for antihypertensive activity in DOCA nephrectomized rats. The format is functional. An outline of the steps:
(§2)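 Rats were anesthetized with halothane after skin infiltration with 2% lidocaine, and the femoral artery and vein were cannulated. After recovery, arterial pressure was recorded. A saline control period was followed by i.v. infusion in 30-min steps at 0.1, 0.2, 0.5 and 1.0 μg/kg per min (70 μL/kg per min). Hydralazine (100 μg/kg per min) was given for standardization. ED50 is in nmol/kg per min, from six animals.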

Assay [4] concerns Rattus norvegicus. The experiment in a line: Compound was tested for diuretic activity and the ratio of urine volume for treated over control animals was reported after infused at a dose of 0.5 ug/kg. The format is functional. An outline of the steps:
as §1

The species entered for assay [5] is Rattus norvegicus. The experiment in a line: Compound was tested for antihypertensive activity in 5/6 nephrectomized rats. The class given is functional. An outline of the steps: as §2
The species entered for assay [6] is Rattus norvegicus. The experiment in a line: Compound was tested for the Na+ excretion for treated over control animals. The class given is functional. An outline of the steps: as §1
Assay [7] concerns the target T1, Atrial natriuretic peptide receptor 3 (Mus musculus, UniProt P70180).
T1 sequence (P70180 whole entry): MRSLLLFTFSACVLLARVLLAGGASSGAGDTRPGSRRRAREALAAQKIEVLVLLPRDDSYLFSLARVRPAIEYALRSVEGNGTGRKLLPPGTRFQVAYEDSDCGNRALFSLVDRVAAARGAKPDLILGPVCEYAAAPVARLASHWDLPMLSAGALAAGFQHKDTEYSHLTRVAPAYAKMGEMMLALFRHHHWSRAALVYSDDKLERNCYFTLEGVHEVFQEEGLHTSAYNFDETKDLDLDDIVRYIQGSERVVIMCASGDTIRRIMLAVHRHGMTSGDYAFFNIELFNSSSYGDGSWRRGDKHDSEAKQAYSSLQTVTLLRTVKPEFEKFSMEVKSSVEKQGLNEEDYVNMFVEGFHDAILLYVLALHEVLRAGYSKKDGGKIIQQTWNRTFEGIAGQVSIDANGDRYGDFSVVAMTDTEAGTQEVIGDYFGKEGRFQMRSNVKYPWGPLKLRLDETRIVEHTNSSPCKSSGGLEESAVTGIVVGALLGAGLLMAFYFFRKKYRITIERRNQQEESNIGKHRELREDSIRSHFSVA
The experiment in a line: Binding affinity was determined based on the displacement of [125]r-ANF (99-126) from binding sites on mouse fibroblasts (NIH 3T3) cells (Atrionatriuretic peptide receptor C).

For assay [8], the species on record is Oryctolagus cuniculus. The experiment in a line: Compound was tested for the inhibition of the stimulated contractions of the superfused rabbit thoracic aortic rings. The format is functional, Aorta. An outline of the steps:
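Rabbit thoracic aorta rings (4 mm) were held isometrically at 10-g resting tension, superfused and precontracted with phenylephrine. Test peptide was added to the superfusate above the tissue in successively higher doses after each recovery. Doses were based on peptide content. EC50 came from the dose-response curve, mean of three determinations ± SEM.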

Assay [9] has as its target T2, Atrial natriuretic peptide receptor 2 (Bos taurus, UniProt P46197).
T2 sequence (P46197 whole entry): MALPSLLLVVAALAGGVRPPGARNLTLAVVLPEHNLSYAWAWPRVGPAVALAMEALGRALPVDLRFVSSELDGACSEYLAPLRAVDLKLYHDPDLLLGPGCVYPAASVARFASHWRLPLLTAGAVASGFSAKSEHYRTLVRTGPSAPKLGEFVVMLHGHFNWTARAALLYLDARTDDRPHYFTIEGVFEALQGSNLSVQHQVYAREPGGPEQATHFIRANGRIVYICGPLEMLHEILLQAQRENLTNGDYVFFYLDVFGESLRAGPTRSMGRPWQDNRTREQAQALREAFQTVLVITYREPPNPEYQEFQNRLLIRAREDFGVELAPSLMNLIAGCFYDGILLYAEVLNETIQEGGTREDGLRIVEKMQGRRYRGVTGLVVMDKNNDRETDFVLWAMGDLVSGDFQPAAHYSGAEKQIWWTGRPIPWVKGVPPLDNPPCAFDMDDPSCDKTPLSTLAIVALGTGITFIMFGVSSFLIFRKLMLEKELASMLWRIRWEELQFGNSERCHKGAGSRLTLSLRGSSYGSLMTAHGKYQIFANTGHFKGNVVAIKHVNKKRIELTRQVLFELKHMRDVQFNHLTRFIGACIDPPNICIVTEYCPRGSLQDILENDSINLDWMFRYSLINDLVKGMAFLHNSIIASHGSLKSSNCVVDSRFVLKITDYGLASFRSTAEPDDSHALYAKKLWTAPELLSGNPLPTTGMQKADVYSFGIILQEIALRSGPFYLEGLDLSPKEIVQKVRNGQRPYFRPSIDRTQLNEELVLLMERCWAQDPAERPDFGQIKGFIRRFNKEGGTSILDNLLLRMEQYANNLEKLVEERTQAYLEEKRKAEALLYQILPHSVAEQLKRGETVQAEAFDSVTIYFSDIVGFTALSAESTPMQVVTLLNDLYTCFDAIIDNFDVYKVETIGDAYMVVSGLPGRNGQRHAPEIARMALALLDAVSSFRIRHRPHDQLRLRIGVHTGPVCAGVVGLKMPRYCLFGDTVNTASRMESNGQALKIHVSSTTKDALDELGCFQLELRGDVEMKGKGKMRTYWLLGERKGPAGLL
The experiment in a line: Binding affinity was determined based on the displacement of [125]r-ANF (99-126) from binding sites on bovine adrenal zona glomerulosa cell membranes (Atrionatriuretic peptide receptor B).

What is called IC50 is the point on the concentration scale where inhibition reaches its midpoint.

As to `CC[C@H](C)[C@@H]1NC(=O)[C@H](CCCN=C(N)N)NC(=O)[C@H](CC(=O)O)NC(=O)[C@H]([C@@H](C)CC)NC(=O)[C@H](CCCN=C(N)N)NC(=O)CNC(=O)CNC(=O)[C@H](Cc2ccccc2)NC(=O)CCCSC[C@@H](C(=O)N[C@@H](CC(N)=O)C(=O)N[C@@H](CO)C(=O)N[C@@H](Cc2ccccc2)C(=O)N[C@@H](CCCN=C(N)N)C(=O)N[C@@H](Cc2ccc(O)cc2)C(=O)O)NC(=O)CNC(=O)[C@H](CC(C)C)NC(=O)CNC(=O)[C@H](CO)NC(=O)[C@H](CCC(N)=O)NC(=O)[C@H](C)NC(=O)CNC1=O` (FGGRIDRIGAQSGLGCNSFRY-OH; linker N-16 via X2), the Electrolyte excretion is 41.1 umol/sample in assay [1], 10.2 uM sample-1 in [2] and 34 uM sample-1 in assay [6]. For the same compound, the ED50 in assay [3] amounted to 0.72 nM/min/kg; in assay [5], 1.1 nM/min/kg. In assay [4], the Ratio came out at 2.8.
Take `CC[C@H](C)[C@@H]1NC(=O)[C@H](CCCN=C(N)N)NC(=O)[C@H](CC(=O)O)NC(=O)[C@H]([C@@H](C)CC)NC(=O)[C@H](CCCN=C(N)N)NC(=O)CNC(=O)CNC(=O)[C@H](Cc2ccccc2)NC(=O)CCSCC[C@@H](C(=O)N[C@@H](CC(N)=O)C(=O)N[C@@H](CO)C(=O)N[C@@H](Cc2ccccc2)C(=O)N[C@@H](CCCN=C(N)N)C(=O)N[C@@H](Cc2ccc(O)cc2)C(=O)O)NC(=O)CNC(=O)[C@H](CC(C)C)NC(=O)CNC(=O)[C@H](CO)NC(=O)[C@H](CCC(N)=O)NC(=O)[C@H](C)NC(=O)CNC1=O` (FGGRIDRIGAQSGLG[hCys]NSFRY-OH; linker N-16 via X1): the values for the Electrolyte excretion in assay [1], in assay [2] and in assay [6] were 15.9 umol/sample, 3.5 uM sample-1 and 7.2 uM sample-1, respectively. Moreover, the figures for the ED50 in [3] and in assay [5] were 0.83 nM/min/kg and 1.2 nM/min/kg, respectively. Moreover, the Ratio in assay [4] came to 1.7.
As to `CC[C@H](C)[C@@H]1NC(=O)[C@H](CCCN=C(N)N)NC(=O)[C@H](CC(=O)O)NC(=O)[C@H]([C@@H](C)CC)NC(=O)[C@H](CCCN=C(N)N)NC(=O)CNC(=O)CNC(=O)[C@H](Cc2ccccc2)NC(=O)[C@@H](NC(=O)[C@H](CO)NC(=O)[C@H](CO)NC(=O)[C@H](CCCN=C(N)N)NC(=O)[C@H](CC(C)C)NC(=O)[C@@H](N)CO)CSSC[C@@H](C(=O)N[C@@H](CC(N)=O)C(=O)N[C@@H](CO)C(=O)N[C@@H](Cc2ccccc2)C(=O)N[C@@H](CCCN=C(N)N)C(=O)N[C@@H](Cc2ccc(O)cc2)C(=O)O)NC(=O)CNC(=O)[C@H](CC(C)C)NC(=O)CNC(=O)[C@H](CO)NC(=O)[C@H](CCC(N)=O)NC(=O)[C@H](C)NC(=O)CNC1=O`, the Electrolyte excretion in [1] was 72.4 umol/sample; in assay [2] it was 16.2 uM sample-1; in assay [6] it was 57.4 uM sample-1. In addition, the ED50 in assay [3] came out at 0.1 nM/min/kg; in [5] it was 0.14 nM/min/kg. The Ratio in assay [4] is reported as 3.1.
On to `CC[C@H](C)[C@@H]1NC(=O)[C@H](CCCN=C(N)N)NC(=O)[C@H](CC(=O)O)NC(=O)[C@H]([C@@H](C)CC)NC(=O)[C@H](CCCN=C(N)N)NC(=O)CNC(=O)CNC(=O)[C@H](Cc2ccccc2)NC(=O)[C@@H](NC(=O)[C@H](CO)NC(=O)[C@@H](N)CO)CSSC[C@@H](C(=O)N[C@@H](CC(N)=O)C(=O)N[C@@H](CO)C(=O)N[C@@H](Cc2ccccc2)C(=O)N[C@@H](CCCN=C(N)N)C(=O)N[C@@H](Cc2ccc(O)cc2)C(=O)O)NC(=O)CNC(=O)[C@H](CC(C)C)NC(=O)CNC(=O)[C@H](CO)NC(=O)[C@H](CCC(N)=O)NC(=O)[C@H](C)NC(=O)CNC1=O` (H-SSCFGGRIDRIGAQSGLGCNSFRY-OH; disulfide 3-19), for which the results for the Electrolyte excretion in [2] and in assay [6] were 23 uM sample-1 and 79.6 uM sample-1, respectively. In addition, the ED50 in assay [3] was 0.16 nM/min/kg; in assay [5] it was 0.13 nM/min/kg. Further, in assay [4], the Ratio stood at 2.7.
In the case of `CC[C@H](C)[C@@H]1NC(=O)[C@H](CCCN=C(N)N)NC(=O)[C@H](CC(=O)O)NC(=O)[C@H]([C@@H](C)CC)NC(=O)[C@H](CCCN=C(N)N)NC(=O)CNC(=O)CNC(=O)[C@H](Cc2ccccc2)NC(=O)[C@@H](N)CSSC[C@@H](C(=O)N[C@@H](CC(N)=O)C(=O)N[C@@H](CO)C(=O)N[C@@H](Cc2ccccc2)C(=O)N[C@@H](CCCN=C(N)N)C(=O)N[C@@H](Cc2ccc(O)cc2)C(=O)O)NC(=O)CNC(=O)[C@H](CC(C)C)NC(=O)CNC(=O)[C@H](CO)NC(=O)[C@H](CCC(N)=O)NC(=O)[C@H](C)NC(=O)CNC1=O` (H-CFGGRIDRIGAQSGLGCNSFRY-OH; disulfide 1-17), the IC50 worked out at 0.5 nM in assay [7] and 3.6 nM in assay [9]. In addition, the Electrolyte excretion in assay [1] is recorded as 28.5 umol/sample; in assay [2] it was 12.9 uM sample-1; in assay [6], 15.9 uM sample-1. Moreover, the EC50 in assay [8] turned out to be 3.1e-10 M 50ul-1. The compound further came in with an ED50 in [3] of 0.1 nM/min/kg.
As to `CC[C@H](C)[C@@H]1NC(=O)[C@H](CCCN=C(N)N)NC(=O)[C@H](CC(=O)O)NC(=O)[C@H]([C@@H](C)CC)NC(=O)[C@H](CCCN=C(N)N)NC(=O)CNC(=O)CNC(=O)[C@H](Cc2ccccc2)NC(=O)CCCSC(C)(C)[C@@H](C(=O)N[C@@H](CC(N)=O)C(=O)N[C@@H](CO)C(=O)N[C@@H](Cc2ccccc2)C(=O)N[C@@H](CCCN=C(N)N)C(=O)N[C@@H](Cc2ccc(O)cc2)C(=O)O)NC(=O)CNC(=O)[C@H](CC(C)C)NC(=O)CNC(=O)[C@H](CO)NC(=O)[C@H](CCC(N)=O)NC(=O)[C@H](C)NC(=O)CNC1=O` (FGGRIDRIGAQSGLG[Pen]NSFRY-OH; linker N-16 via X2), the Electrolyte excretion in [1] is on record as 39.6 umol/sample; in assay [2], 24.8 uM sample-1; in [6], 17.9 uM sample-1. Besides, the ED50 in [3] is 0.14 nM/min/kg; in assay [5], 0.11 nM/min/kg. Further, in assay [4], the Ratio was determined as 3.
